The subject of series [1] is avian myeloblastosis virus reverse transcriptase (AMV-RT). Kind of series: PAGE analysis of primer extension reactions, AMV-RT. The following applies: single dNTPs. It counts as biochemical.
The target of series [2] is T1, human DNA polymerase β (Homo sapiens, UniProt P06746). Kind of series: PAGE analysis of primer extension reactions, pol β. It counts as biochemical.
For series [3], the system named is avian myeloblastosis virus reverse transcriptase (AMV-RT). Kind of series: MALDI-TOF analysis of primer extension products, AMV-RT. It counts as biochemical. The following applies: 1 mM each dNTP, 20-mer products.
In series [4] the target is T1, human DNA polymerase β. Kind of series: MALDI-TOF analysis of primer extension products, pol β. The conditions noted are these: 1 mM each dNTP, 19-mer and 20-mer products. It counts as biochemical. The method, boiled down: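 Unlabelled 16-mer primer (10 pmol) annealed to a 25-mer template (20 pmol; 2′-O-methylguanosine or 8-nitro-2′-O-methylguanosine) at 70°C for 20 min, then room temperature for 15 min. Final pol β was 750 nM, with 1 mM each dNTP. Incubated 37°C for 60 min, stopped at 90°C for 5 min. Desalted on C18 tips (0.1 M TEAA pH 7.0), eluted in 3-HPA/ammonium citrate matrix. Products assigned by calculated m/z against a 20-mer standard mix.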

The conditions of series [5]: cited from earlier work.
The nature of series [6]: pKa determination from pH-dependent UV absorption. It counts as physicochemical. The conditions noted are these: 25 °C; for pKa (deprotonation at N1): free nucleoside.
For series [7] the following is noted: free nucleoside; cited from earlier work.

With “5′-TCANCATTGGGAGTCGACATAGCGC–3′ [8-nitroG template]”, in series [1], the “single dNTP most preferentially inserted” value is reported as “dATP”. Moreover, the “dCTP incorporation, level relative to the control” value on human DNA polymerase β [2] (single dCTP) was under 20%. In addition, the “increase of dTTP incorporation relative to control” value on human DNA polymerase β [2] (single dTTP, from a low level) is “around 2 fold”.

Regarding “5′-TCANCATTGGGAGTCGACATAGCGC–3′ [control template]”, the “nucleotide incorporated opposite X in extended products” value in series [3] is recorded as “predominantly dC”; at human DNA polymerase β [4] it was “only dC”.

As to `Nc1nc2c(nc([N+](=O)[O-])n2C2OC(CO)C(O)C2F)c(=O)[nH]1` (centres unmarked) [2′-fluoro, reference compound], the “half-life (depurination)” value in series [5] (pH 7.4) is recorded as 72 days.

On to `Nc1nc2c(nc([N+](=O)[O-])n2[C@@H]2O[C@H](CO)[C@@H](O)[C@H]2O)c(=O)[nH]1` [Compound 6a, 8-Nitroguanosine], for which the “half-life (hydrolytic stability)” value in series [5] (pH 7 and 37°C, ref one published study) is 0.21 days. The “pKa (deprotonation at N1)” value in series [6] came out at 8.4.

As for `CO[C@@H]1[C@H](O)[C@@H](CO)O[C@H]1n1c([N+](=O)[O-])nc2c(=O)[nH]c(N)nc21` [Compound 6b, 8-Nitro-2′-O-methylguanosine], the “pKa (deprotonation at N1)” value in series [6] was 8.3.

One may read the pKa as the pH at which an ionisable group is half protonated. For `Nc1nc2c(ncn2[C@@H]2O[C@H](CO)[C@@H](O)[C@H]2O)c(=O)[nH]1` [guanosine], the pKa in series [7] is listed as 9.4.

In the case of GCGTACG**CATGCG [ODN4], the “pKa of 8-nitro-2′-O-methylguanosine within the single-stranded oligonucleotide” value in series [6] (single-stranded ODN GCGTACG**CATGCG) stood at 9.1.

The values above are taken from paper PMC3505964 (Nucleic Acids Research, 2012).
